Source: PubChem (several laboratories)
The sample as a whole holds a higher share of hits than the screen did.
T cruzi inh: T. cruzi replication inhibition; T. cruzi beta-gal in NIH3T3, luminescence, 90 h; inhibition, % (test concentration not listed); 300,000 tested, 1.4% active; AID 1885;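 active means mean inhibition across valid replicates above about 55%, limit read from the data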;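 further: signal also drops with host cell toxicity which is not excluded here; 0% = plate median of DMSO wells and 100% = zero luminescence signal; higher percent means less beta-gal luminescence so fewer parasites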
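System: NIH/3T3 fibroblasts plus reporter T. cruzi. Medium: DMEM plus 2% FBS. Probe or stimulus: 5000 reporter trypomastigotes per well. Compound: single 50 nL compound addition per well in DMSO. Incubation: co-culture of at least 90 h after 3 h attachment. Detection: GalScreen β-gal luminescence, detergent lysis, 60 min. Evaluation: parasite load inhibition, %.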
HSF-1 act: increases HSF-1 driven luciferase reporter signal; 300,000 tested, 1.7% active; activation, % at 9 µM; NIH3T3-HGL HSF-1 luciferase reporter, MG132, 8 h; 100% = twice DMSO control signal;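 active means mean replicate activation of at least 50% with a set share of replicates each reaching 50%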;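 further: 0% = median of the neutral control wells and 100% = twice that signal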
Lmaj promast: reduces viability of Leishmania major promastigotes. AID 1063. 200,000 tested, 9% active. inhibition, % at 10 µM. resazurin fluorescence viability; in the data active means inhibition above about 50%;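 further: promastigotes grown with compound for 44 hours at 28 °C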
Hsp70 act: Hsp70 transcriptional activation, primary screen. HeLa Hsp70 promoter luciferase reporter, luminescence; scaled: vehicle 0, proteasome-inhibitor control 100%. AID 1203. activation, % at 10 µM. 200,000 tested, 0.04% active;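 active means activation above the mean across all tested compounds plus 3 SD, cutoff set per campaign, cut at about 5.5% in these data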;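 further: 100% = MG132 at 30 µM as the positive control and 0% = DMSO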
HSF1 inh: HSF1 inhibition; NIH3T3-HGL HSE-luciferase, MG132-induced, luminescence 8 h; active compounds read low; activity change, negative = inhibition, % at 7.5 µM (by protocol); 300,000 tested, 0.77% active; AID 2098;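 active means more than half of replicate wells show activity change below -50%, luminescence cut by over half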;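 further: luciferase reports HSF-1 transcriptional activity via heat shock element; 0% = median of DMSO wells and -100% = zero luminescence signal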
The depositor's hits bear a star; u = inconclusive; x = not tested or not shown.

SMILES	T cruzi inh	HSF-1 act	Lmaj promast	Hsp70 act	HSF1 inh
Cc1ccc(OCC(O)CN2CCN(Cc3ccc4c(c3)OCO4)CC2)cc1C (stereo not given)	6	1	91*	0	1
O=C(OCc1nnc(-c2ccccc2)o1)c1cc([N+](=O)[O-])ccc1Cl	-2	3	-2	0	1
CCOC(=O)c1ccc(N2CCN(C(=O)c3ccccc3)CC2)c(NC(=O)c2ccco2)c1	10	-1	x	x	-1
Nn1c(Cc2ccccc2F)nnc1SCn1nnc2ccccc2c1=O	3	11	1	0	5
Cc1ccc(CNC(=O)C2CCCC2)cc1	-5	2	x	x	-3
COc1ccc([N+](=O)[O-])cc1N(CC(O)CN1CCCCC1)S(=O)(=O)c1ccc(C)cc1 (stereo not given)	0	-3	56*	0	-1
Cc1[nH]c(=O)c(C#N)c(C)c1CCC(=O)NCc1cccc(C(F)(F)F)c1	-25	18	x	x	0
Cc1ccc(N2C(=O)N(CC(=O)Nc3c(C)cc(C)cc3Cl)C(=O)C2C)cc1 (stereo not given)	2	4	x	x	-10
COc1ccc(/C=C/C(=O)CC(O)(c2ccccc2)C(F)(F)F)cc1 (stereo not given)	11	-9	98*	0	3
CC(C)CCN(C(=O)CNC(=O)c1ccco1)C(C(=O)NC1CCCCC1)c1cccnc1 (stereo not given)	-1	22	x	x	-3
COc1cc(C2NCC(c3ccc(Cl)cc3Cl)c3c2[nH]c2ccccc32)cc(OC)c1OC (stereo not given)	43	8	99*	0	7
Cc1ccc(C)c(OCC(=O)Nc2ccc(C(=O)O)cc2NC(=O)COc2cc(C)ccc2C)c1	-20	8	x	x	5
O=C(CC1C(=O)NCCN1Cc1c(F)cccc1Cl)NC1CCCC1 (stereo not given)	-8	x	-3	0	x
Cc1cccc(N=Cc2c(O)cc(C)oc2=O)c1	-1	14	62*	0	12
O=C(Nc1ccc(C(=O)N2CCOCC2)cc1)c1cc(-c2cccnc2)nc2ccc(Cl)cc12	5	-8	11	0	0
Cc1cccc(NC(=O)CSc2cccc3cccnc23)c1C	-5	-34	x	x	-19
CCS(=O)(=O)c1ccc(OC)c(N=Nc2ccc(O)c3ncccc23)c1	18	-8	100*	0	-6
Cc1cc(=O)n2[nH]cc(-c3ccccc3)c2n1	-8	-27	x	x	-11
CCC1CCCCN1S(=O)(=O)c1ccc(S(=O)(=O)N(Cc2ccccn2)CC2CCCO2)cc1 (stereo not given)	10	3	17	0	4
CCCN1CCN(CCCNC(=O)C2CCCN(c3nc4ccc(OCC)cc4s3)C2)CC1 (stereo not given)	-3	8	64*	0	-7
Cc1ccc(C(=O)CSc2nnc(C)s2)cc1	-9	5	-10	0	16
COC(=O)CSc1nc2ccc(C)cc2cc1C#N	12	80*	3	0	29
CCC1(C)N=C(N)Nc2nc3cc(C)c(C)cc3n21 (stereo not given)	28	71*	x	x	24
CCCCn1c(N2CCC(Cc3ccccc3)CC2)nc2c1c(=O)[nH]c(=O)n2C	37	-4	78*	0	-7
CCOC(=O)C1=C(O)C(=O)N(CCCn2ccnc2)C1c1ccc(OC)cc1 (stereo not given)	-1	9	-9	0	3
SMILES	T cruzi inh	HSF-1 act	Lmaj promast	Hsp70 act	HSF1 inh
O=C(Nc1nnc(SCC(=O)N2CCCc3ccccc32)s1)c1cccc2ccccc12	-4	11	96*	0	5
O=C(CSc1nc2cc(Cl)ccc2c(=O)n1Cc1ccco1)Nc1ccc(S(=O)(=O)N2CCOCC2)cc1	5	79*	44	0	41
COc1ccc(CCn2c(-c3cc([N+](=O)[O-])cc([N+](=O)[O-])c3)nc3nc4ccccc4nc32)cc1	57*	-2	89*	0	-2
Cc1ccc(Cl)cc1N(Cc1ccc(C(=O)NCc2cccnc2)cc1)S(=O)(=O)c1ccccc1	-2	-11	83*	0	-1
CCN(CC)C(=O)CSC(Nc1ccc(F)cc1)=C(C#N)C#N	-8	2	x	x	-2
OCCN1CCN(CC(O)COc2ccc(C34CC5CC(CC(C5)C3)C4)cc2)CC1 (stereo not given)	33	3	100*	0	1
COCCN(C(=O)c1cccc(N2C(=O)CCC2=O)c1)c1nc(-c2ccc([N+](=O)[O-])cc2)cs1	-3	-6	x	x	2
Cc1cc(C)cc(N(CC(=O)NCc2ccco2)C(=O)CCC(=O)Nc2nccs2)c1	15	-9	78*	0	0
CC(C)N(CCc1ccncc1)C(=O)Nc1ccc(Cl)c(Cl)c1	26	-3	92*	0	3
CCN(CC)C(=O)C1CCCN(c2ccc([N+](=O)[O-])cc2/C=N/NC(=O)c2ccc([N+](=O)[O-])cc2)C1 (stereo not given)	2	-82	53*	0	-78*
O=C(C1=C[C@H](C2CC2)C[C@H](OCCCCO)O1)N1CCN(Cc2ccc3c(c2)OCO3)CC1	36	15	16	0	2
Cc1cccc(/C=C/C(=O)c2ccc(NC3=NCCCS3)cc2)c1	55*	74*	77*	0	44
Cc1cccc(CSc2nnc(-c3cccs3)n2Cc2ccco2)c1	12	13	90*	1	11
Cc1ccc(C(=O)c2cn[nH]c2-c2cc(Cl)ccc2O)cc1	-17	12	98*	0	1
CN(C)S(=O)(=O)c1cccc(C(=O)OCC(=O)NCc2ccc3c(c2)OCO3)c1	0	17	-4	0	0
CC(C)c1ccc(/C=N/Nc2cc(N3CCOCC3)nc(N3CCOCC3)n2)cc1	x	x	15	0	x
CC(C)NC(=O)c1ccc(N(Cc2ccc(Cl)cc2)S(C)(=O)=O)cc1	-16	6	x	x	-1
O=C(Nc1ccc(Cc2ccncc2)cc1)c1ccc([N+](=O)[O-])o1	31	144*	x	x	98
COc1cccc(NC(=O)Cn2nnc(C(=O)Nc3ccccc3)c2N)c1	10	-11	9	0	0
COC(=O)/C(=C\c1ccc2c(c1)c1ccccc1n2C)NC(=O)c1ccccc1	18	u	63*	0	8
CCCCN(CCCC)C(=O)C1(P(=O)(c2ccccc2)c2ccccc2)CCC1	23	14	x	x	3
Cc1ccc(-c2cc(C(=O)NCc3ccco3)no2)cc1	-13	37	-6	0	23
O=[N+]([O-])c1cccc(C=Nc2cc3c(cc2Br)OCCO3)c1	x	x	2	0	x
O=C(c1ccc(S(=O)(=O)c2ccc(F)cc2)c([N+](=O)[O-])c1)N1CCCCCC1	-24	-10	98*	0	-5
CC(C)c1ccc(OCC(=O)NC(=S)Nc2ccc3c4c(cccc24)CC3)cc1	3	68*	-5	0	20
CCOC(=O)C1CCN(C(=O)c2cccc(S(=O)(=O)N(C)C3CCCCC3)c2)CC1	27	5	x	x	6
Nc1nnnn1/N=C/c1cc(Br)ccc1O	10	5	x	x	-2
O=C(Cn1cnc2cc([N+](=O)[O-])ccc2c1=O)Nc1ccc(Br)cc1	68*	-8	x	x	-8
COc1ccc(CNCCSc2nnnn2C)c(OC)c1OC	-15	15	-4	0	-1
CC(=O)C(=Nc1ccccc1Cl)NNc1ccc(Cl)cc1	-6	u	93*	0	32
